Laboratory results from ChEMBL document CHEMBL3792310, “Amine-free melanin-concentrating hormone receptor 1 antagonists: Novel non-basic 1-(2H-indazole-5-yl)pyridin-2(1H)-one derivatives and mitigation of mutagenicity in Ames test” (Bioorg Med Chem, 2016).
Activity calls are given as the source filed them. No cut-off for these calls is given here.

Key:
[1] = molecular target: T1, Melanin-concentrating hormone receptor 1 (Homo sapiens, UniProt Q99705); assay: Displacement of [125I]-MCH(4 to 19) from human MCHR1 expressed in CHO cell membranes after 1 hr liquid scintillation counting
[2] = molecular target: Melanin-concentrating hormone receptor 1 (Rattus norvegicus, UniProt P97639); assay: Displacement of [125I]-MCH(4 to 19) from rat MCHR1 expressed in CHO cell membranes after 1 hr by liquid scintillation counting
[3] = test system: Salmonella typhimurium; assay: Mutagenicity in Salmonella typhimurium TA1537 assessed as increase in number of revertant colony up to 5000 ug/plate by Ames test in absence of S9 fraction; assay type: toxicity, organism-based; conditions: salmonella enterica subsp. enterica serovar typhimurium
Outline: (§1)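 Ames test in Salmonella typhimurium TA1537, with and without S9 metabolic activation. A positive call is a more than two-fold increase in revertant colonies over vehicle control.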

[4] = molecular target: T1, Melanin-concentrating hormone receptor 1; assay: Antagonist activity at human MCHR1 expressed in CHO cells assessed as inhibition of MCH-stimulated Ca2+ mobilization measured every 2 secs by fluorometric analysis; assay type: functional, cell-based
Outline: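 Human MCHR1 stably transfected into CHO dhfr− cells; clone no.4 used. Cells seeded at 20000/well, cultured about 24 h at 37 °C in 5% CO2, loaded with Fluo4 dye for 30 min. Compound in 10 mM HEPES pH 7.4 buffer with 0.1% BSA added first, then MCH(4–19) at 2 nM final. Fluorescence read at 2 s intervals; inhibition % taken against ligand-only and DMSO-only wells.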

[5] = test system: Rattus norvegicus; assay: Anorectic effect in DIO-F344/Jcl rat at 3 mg/kg, po administered for 2 days started 2 hrs prior to onset of dark period measured during compound dosing; assay type: functional
Outline: (§2)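 Male DIO-F344/Jcl rats, 44 weeks old, on high-fat diet from 5 weeks of age. Singly housed on powder high-fat diet and habituated to oral dosing with tap water, then grouped by day-0 food intake and body weight. Oral dosing at 2 mL/kg in 0.5% methylcellulose 2 h before dark onset for 2 days, n = 6. Two-day food intake is expressed as inhibition rate versus vehicle.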

[6] = test system: Rattus norvegicus; assay: Antiobesity activity in DIO-F344/Jcl rat assessed as reduction in body weight at 3 mg/kg, po dosed for 2 weeks and measured every 2 or 3 days relative to vehicle control; assay type: functional, organism-based
Outline: (§3)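 DIO-F344 rats, 48 weeks old, habituated and grouped as for the acute study. Dosed orally once daily for 2 weeks at 2 mL/kg in 0.5% methylcellulose, 1–3 h before dark onset, after body weight measurement; n = 6. Sibutramine positive control. Food intake read every 2 or 3 days. Body weight change is taken as percent of initial weight; mean and SD reported.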

[7] = test system: Rattus norvegicus; assay: Anorectic effect in DIO-F344/Jcl rat at 10 mg/kg, po administered for 2 days started 2 hrs prior to onset of dark period measured during compound dosing; assay type: functional; outline: as §2
[8] = test system: Rattus norvegicus; assay: Antiobesity activity in DIO-F344/Jcl rat assessed as reduction in body weight at 5 mg/kg, po dosed for 2 weeks and measured every 2 or 3 days relative to vehicle control; assay type: functional; design: scale not given: the % may be the effect or the level left; outline: as §3
[9] = test system: Rattus norvegicus; assay: Antiobesity activity in DIO-F344/Jcl rat assessed as reduction in body weight at 10 mg/kg, po dosed for 2 weeks and measured every 2 or 3 days relative to vehicle control; assay type: functional; design: scale not given: the % may be the effect or the level left; outline: as §3
[10] = Fraction unbound in DIO-F344/Jcl rat plasma at 10 mg/kg, po; assay type: ADME, organism-based
[11] = species: Mus musculus; assay: Anorectic effect in wild type mouse assessed as reduction in food intake; assay type: functional, organism-based
[12] = species: Mus musculus; assay: Toxicity in MCHR deficient mouse assessed as effect on food intake; assay type: organism-based; conditions: in vivo
[13] = test system: Rattus norvegicus; assay: Trough plasma concentration in DIO-F344/Jcl rat at 10 mg/kg, po; assay type: ADME, organism-based; conditions: in vivo, read-out: Cmin
[14] = test system: Plasma; assay: Unbound plasma concentration in DIO-F344/Jcl rat at 10 mg/kg, po; assay type: ADME, organism-based; conditions: in vivo
[15] = Ratio of drug level in brain to plasma in po dosed DIO-F344/Jcl rat; assay type: ADME, organism-based; conditions: read-out: BPR
[16] = Oral bioavailability in Sprague-Dawley rat plasma at 1 mg/kg administered through cassette dosing by LC/MS/MS analysis; assay type: ADME, organism-based
Outline: (§4)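 Male SD rats, eight weeks old, fed; cassette dosing iv at 0.1 mg/kg or po at 1 mg/kg as a suspension in 0.5% methylcellulose, n = 3. Plasma taken from blood, deproteinized with acetonitrile, centrifuged, and the supernatant measured by LC/MS/MS. AUC covers 0–8 h.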

[17] = Total plasma clearance in Sprague-Dawley rat at 0.1 mg/kg, iv administered through cassette dosing by LC/MS/MS analysis; assay type: ADME, organism-based; outline: as §4
[18] = Volume of distribution at steady state in Sprague-Dawley rat at 0.1 mg/kg, iv administered through cassette dosing by LC/MS/MS analysis; assay type: ADME, organism-based; conditions: in vivo, read-out: Vdss; outline: as §4
[19] = Cmax in Sprague-Dawley rat at 1 mg/kg, po administered through cassette dosing by LC/MS/MS analysis; assay type: ADME, organism-based; design: dose 1 mg/kg, route oral; conditions: in vivo; outline: as §4
[20] = Tmax in Sprague-Dawley rat at 1 mg/kg, po administered through cassette dosing by LC/MS/MS analysis; assay type: ADME, organism-based; conditions: in vivo; outline: as §4
[21] = AUC(0 to 8 hrs) in Sprague-Dawley rat at 1 mg/kg, po administered through cassette dosing by LC/MS/MS analysis; assay type: ADME, organism-based; design: dose 1 mg/kg, route oral; conditions: in vivo; outline: as §4
[22] = molecular target: T2, Cytochrome P450 1A2 (Homo sapiens, UniProt P05177); assay: Reversal inhibition of CYP1A2 (unknown origin) at 10 uM; assay type: ADME
T2 sequence (P05177 whole entry): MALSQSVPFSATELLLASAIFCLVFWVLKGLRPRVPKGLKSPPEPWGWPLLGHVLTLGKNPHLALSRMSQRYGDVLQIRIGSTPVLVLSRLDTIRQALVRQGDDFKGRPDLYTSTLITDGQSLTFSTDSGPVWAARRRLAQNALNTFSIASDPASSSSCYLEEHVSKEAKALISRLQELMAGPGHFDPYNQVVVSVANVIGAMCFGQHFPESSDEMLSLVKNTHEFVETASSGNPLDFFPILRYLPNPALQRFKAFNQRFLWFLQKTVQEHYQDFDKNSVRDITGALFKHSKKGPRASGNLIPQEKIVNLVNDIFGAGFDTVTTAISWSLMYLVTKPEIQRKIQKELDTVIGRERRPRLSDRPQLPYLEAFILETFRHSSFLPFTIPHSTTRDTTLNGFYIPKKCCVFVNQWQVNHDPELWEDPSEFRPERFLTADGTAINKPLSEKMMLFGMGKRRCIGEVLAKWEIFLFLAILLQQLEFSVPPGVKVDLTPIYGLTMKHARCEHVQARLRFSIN

[23] = molecular target: T3, Cytochrome P450 2C8 (Homo sapiens, UniProt P10632); assay: Reversal inhibition of CYP2C8 (unknown origin) at 10 uM; assay type: ADME
T3 sequence (P10632 whole entry): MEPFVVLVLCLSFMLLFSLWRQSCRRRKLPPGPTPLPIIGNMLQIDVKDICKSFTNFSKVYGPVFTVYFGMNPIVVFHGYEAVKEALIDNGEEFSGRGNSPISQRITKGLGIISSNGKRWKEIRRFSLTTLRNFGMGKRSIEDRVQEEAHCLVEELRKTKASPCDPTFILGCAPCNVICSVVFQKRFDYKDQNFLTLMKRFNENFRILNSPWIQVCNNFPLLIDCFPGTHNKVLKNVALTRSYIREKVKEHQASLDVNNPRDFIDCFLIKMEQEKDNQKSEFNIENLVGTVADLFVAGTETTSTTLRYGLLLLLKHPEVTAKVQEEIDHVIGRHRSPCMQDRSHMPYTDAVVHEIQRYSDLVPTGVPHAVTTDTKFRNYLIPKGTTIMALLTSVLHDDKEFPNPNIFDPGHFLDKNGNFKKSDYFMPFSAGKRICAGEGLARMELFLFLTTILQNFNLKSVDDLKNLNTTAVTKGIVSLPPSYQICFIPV

[24] = molecular target: Cytochrome P450 2C9 (Homo sapiens, UniProt P11712); assay: Reversal inhibition of CYP2C9 (unknown origin) at 10 uM; assay type: ADME
[25] = molecular target: Cytochrome P450 2D6 (Homo sapiens, UniProt P10635); assay: Reversal inhibition of CYP2D6 (unknown origin) at 10 uM; assay type: ADME
[26] = molecular target: Cytochrome P450 3A4 (Homo sapiens, UniProt P08684); assay: Reversal inhibition of CYP3A4 (unknown origin) at 10 uM; assay type: ADME
[27] = test system: Rattus norvegicus; assay: Anorectic effect in DIO-F344/Jcl rat assessed as reduction in cumulative food intake at 5 mg/kg, po administered once daily for 2 weeks measured during compound dosing; design: scale not given: the % may be the effect or the level left
[28] = test system: Rattus norvegicus; assay: Anorectic effect in DIO-F344/Jcl rat assessed as reduction in cumulative food intake at 10 mg/kg, po administered once daily for 2 weeks measured during compound dosing; design: scale not given: the % may be the effect or the level left
[29] = test system: Salmonella typhimurium; assay: Mutagenicity in Salmonella typhimurium TA1537 at 250 ug by Ames test in presence of S9 fraction; assay type: toxicity, organism-based, Salmonella enterica subsp. enterica serovar Typhimurium; outline: as §1
[30] = test system: Salmonella typhimurium; assay: Mutagenicity in Salmonella typhimurium TA1537 assessed as increase in number of revertant colony at 250 ug/plate by Ames test in absence of S9 fraction; assay type: toxicity, organism-based; conditions: salmonella enterica subsp. enterica serovar typhimurium; outline: as §1
[31] = test system: Salmonella typhimurium; assay: Mutagenicity in Salmonella typhimurium TA1537 assessed as increase in number of revertant colony at 313 ug/plate by Ames test in absence of S9 fraction; assay type: toxicity, organism-based; conditions: salmonella enterica subsp. enterica serovar typhimurium

T1 sequence (Q99705 whole entry): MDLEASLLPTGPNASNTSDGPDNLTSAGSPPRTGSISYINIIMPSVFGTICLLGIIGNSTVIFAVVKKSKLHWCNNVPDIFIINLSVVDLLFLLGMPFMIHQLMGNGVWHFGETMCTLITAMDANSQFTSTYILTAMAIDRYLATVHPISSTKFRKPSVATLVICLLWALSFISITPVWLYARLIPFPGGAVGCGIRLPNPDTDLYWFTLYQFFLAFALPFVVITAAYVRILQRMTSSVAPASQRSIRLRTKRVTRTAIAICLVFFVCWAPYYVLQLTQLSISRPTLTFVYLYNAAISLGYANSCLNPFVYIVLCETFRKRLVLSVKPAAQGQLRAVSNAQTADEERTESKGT
Chain of Melanin-concentrating hormone receptor 1 (Rattus norvegicus, UniProt P97639) (P97639 whole entry): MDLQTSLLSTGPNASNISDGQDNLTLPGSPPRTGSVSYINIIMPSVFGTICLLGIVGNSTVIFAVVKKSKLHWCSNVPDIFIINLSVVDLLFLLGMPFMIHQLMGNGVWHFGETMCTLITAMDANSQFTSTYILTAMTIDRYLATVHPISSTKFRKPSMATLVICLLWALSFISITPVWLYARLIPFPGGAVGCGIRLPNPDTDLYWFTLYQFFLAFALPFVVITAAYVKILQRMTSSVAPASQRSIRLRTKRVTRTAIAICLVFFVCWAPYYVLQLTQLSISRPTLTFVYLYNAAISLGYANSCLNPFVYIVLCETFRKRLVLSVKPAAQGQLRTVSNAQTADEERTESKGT
Chain of Cytochrome P450 2D6 (P10635 whole entry): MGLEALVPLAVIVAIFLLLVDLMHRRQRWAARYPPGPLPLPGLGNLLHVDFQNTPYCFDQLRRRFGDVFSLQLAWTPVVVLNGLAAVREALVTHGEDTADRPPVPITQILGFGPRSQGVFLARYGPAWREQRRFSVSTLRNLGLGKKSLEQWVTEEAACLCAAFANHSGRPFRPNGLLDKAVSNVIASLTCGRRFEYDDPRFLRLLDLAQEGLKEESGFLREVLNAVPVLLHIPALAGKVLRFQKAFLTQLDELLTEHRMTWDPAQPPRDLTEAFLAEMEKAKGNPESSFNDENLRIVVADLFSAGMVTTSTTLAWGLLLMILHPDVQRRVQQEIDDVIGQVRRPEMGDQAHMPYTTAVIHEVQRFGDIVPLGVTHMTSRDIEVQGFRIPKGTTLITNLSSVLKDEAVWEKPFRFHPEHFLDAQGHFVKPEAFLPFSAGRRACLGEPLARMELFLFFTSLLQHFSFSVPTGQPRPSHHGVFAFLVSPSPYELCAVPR
Chain of Cytochrome P450 2C9 (P11712 whole entry): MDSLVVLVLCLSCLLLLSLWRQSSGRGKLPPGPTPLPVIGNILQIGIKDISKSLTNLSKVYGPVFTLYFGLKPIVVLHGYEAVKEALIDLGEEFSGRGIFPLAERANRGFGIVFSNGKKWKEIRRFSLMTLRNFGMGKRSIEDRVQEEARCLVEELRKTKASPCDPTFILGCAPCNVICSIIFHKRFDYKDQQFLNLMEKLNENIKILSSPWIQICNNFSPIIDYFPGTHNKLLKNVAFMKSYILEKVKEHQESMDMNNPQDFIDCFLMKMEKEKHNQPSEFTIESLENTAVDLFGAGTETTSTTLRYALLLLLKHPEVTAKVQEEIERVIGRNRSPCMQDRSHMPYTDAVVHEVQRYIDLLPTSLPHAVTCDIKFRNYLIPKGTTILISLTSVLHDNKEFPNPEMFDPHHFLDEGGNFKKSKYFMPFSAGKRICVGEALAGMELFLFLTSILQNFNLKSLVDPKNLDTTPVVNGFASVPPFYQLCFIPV
Chain of Cytochrome P450 3A4 (P08684 whole entry): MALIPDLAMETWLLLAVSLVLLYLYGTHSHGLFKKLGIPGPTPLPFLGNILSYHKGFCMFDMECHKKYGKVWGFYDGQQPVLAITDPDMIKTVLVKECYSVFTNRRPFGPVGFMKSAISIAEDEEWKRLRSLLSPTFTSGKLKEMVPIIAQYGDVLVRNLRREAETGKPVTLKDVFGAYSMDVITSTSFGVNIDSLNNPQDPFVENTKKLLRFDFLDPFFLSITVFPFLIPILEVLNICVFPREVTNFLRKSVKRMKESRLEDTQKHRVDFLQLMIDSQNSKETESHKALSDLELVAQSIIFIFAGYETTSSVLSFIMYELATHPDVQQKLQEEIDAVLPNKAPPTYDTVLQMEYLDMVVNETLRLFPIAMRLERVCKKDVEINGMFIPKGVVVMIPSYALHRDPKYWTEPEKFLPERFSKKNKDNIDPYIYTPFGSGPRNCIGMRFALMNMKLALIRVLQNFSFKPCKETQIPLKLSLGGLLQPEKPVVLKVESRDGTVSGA

## Cc1c2cc(-n3ccc(OCc4csc(C(F)(F)F)n4)cc3=O)ccc2nn1C
[1]
  IC50: 230 nM
[2]
  IC50: 130 nM

## Cc1c(C2CC2)nn2ccc(-n3ccc(OCc4ccc(Cl)cc4)cc3=O)cc12
[1]
  IC50: 69 nM

## Cc1c2cc(-n3ccc(OCc4csc(C(F)(F)F)c4)cc3=O)ccc2nn1C1CC1
[3]
  Activity: Non-toxic
[1]
  IC50: 38 nM
[2]
  IC50: 26 nM
[4]
  IC50: 79 nM
[5]
  Activity: 21.5%
[6]
  Activity: Active
[7]
  Activity: 30.6%
[8]
  Activity: 3.9%
[9]
  Activity: 7.6%
[10]
  fraction unbound: 0.022
[11]
  Activity: Dose-dependent effect
[12]
  Activity: Non-toxic
[13]
  concentration: 3.36 µM
[14]
  Cp(f): 0.0739 µM
[15]
  Kp: 0.66
[16]
  bioavailability: 78%
[17]
  clearance: 4.93 mL/min/kg
[18]
  Vd: 0.949 L/kg
[19]
  Cmax: 426 ng/mL
[20]
  Tmax: 2.7 h
[21]
  AUC(0-t) at 6 h: 2880 ng·h/mL
[22]
  inhibition (INH): Not Active
[23]
  inhibition (INH): Not Active
[24]
  inhibition (INH): Not Active
[25]
  inhibition (INH): Not Active
[26]
  inhibition (INH): Not Active
[27]
  Activity: 12.2%
[28]
  Activity: 23.2%

## Cc1c2cc(-n3ccc(OCc4cc(C(F)(F)F)cs4)cc3=O)ccc2nn1C
[1]
  IC50: 74 nM
[2]
  IC50: 38 nM

## Cc1c2cc(-n3ccc(OCc4nc(C(F)(F)F)cs4)cc3=O)ccc2nn1C
[1]
  IC50: 130 nM
[2]
  IC50: 76 nM

## CCn1nc2ccc(-n3ccc(OCc4ccc(Cl)cc4)cc3=O)cc2c1C
[1]
  IC50: 140 nM
[2]
  IC50: 65 nM

## Cc1c2cc(-n3ccc(OCc4ccc(Cl)cc4)cc3=O)ccc2nn1C
[1]
  IC50: 35 nM
[29]
  Activity: Non-toxic
[30]
  fold change (FC): 2
[2]
  IC50: 36 nM

## Cc1c2cc(-n3ccc(OCc4ccc(Cl)cc4)cc3=O)ccc2nn1C1CC1
[3]
  Activity: Non-toxic
[1]
  IC50: 31 nM
[2]
  IC50: 23 nM
[4]
  IC50: 33 nM
[16]
  bioavailability: 37%
[17]
  clearance: 3.45 mL/min/kg
[18]
  Vd: 0.676 L/kg
[19]
  Cmax: 291 ng/mL
[20]
  Tmax: 4 h
[21]
  AUC(0-t) at 6 h: 1810 ng·h/mL

## Cc1c2cc(-n3ccc(OCc4ccc(F)cc4)cc3=O)ccc2nn1C
[3]
  Activity: Non-toxic
[1]
  IC50: 110 nM
[2]
  IC50: 76 nM

## Cc1c2cc(-n3ccc(OCc4ccc(F)cc4)cc3=O)ccc2nn1C1CC1
[3]
  Activity: Non-toxic
[1]
  IC50: 43 nM
[2]
  IC50: 35 nM

## Cc1nn(C)c2ccc(-n3ccc(OCc4ccc(Cl)cc4)cc3=O)cc12
[1]
  IC50: 99 nM

## Cc1c2cc(-n3ccc(OCc4csc(C(F)(F)F)c4)cc3=O)ccc2nn1C
[1]
  IC50: 90 nM
[2]
  IC50: 70 nM
[31]
  fold change (FC): 2

## Cc1c2cc(-n3ccc(OCc4ccc(C(F)(F)F)s4)cc3=O)ccc2nn1C
[1]
  IC50: 170 nM
[2]
  IC50: 90 nM

## Cn1c(C2CC2)cc2ccc(-n3ccc(OCc4ccc(Cl)cc4)cc3=O)cc21
[1]
  IC50: 150 nM

## CCCn1nc2ccc(-n3ccc(OCc4ccc(Cl)cc4)cc3=O)cc2c1C
[1]
  IC50: 210 nM
[2]
  IC50: 130 nM
